Only some compounds are listed: those with a hit (about 2.4% of all), similar ones and a draw of the others.
HSV augment = enhancers of HSV replication in host cells, fold increase, host cell viability. HSV replication augmentation in cells. actives 0.005% (n = 220,000). maximum fold increase; in the data active = maximum fold increase above about 1.5; inconclusive = no clear call, values can overlap the other calls; tested in PC3 cells
b-catenin transl = modulators of beta-catenin nuclear translocation, primary screen, imaging, HeLa cells, immunofluorescence, high-content | nuclear translocation activity, % at 5 µM | actives 0.3% (n = 190,000) | AID 1665, 2009;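 active = nuclear translocation activity above 50% at 5 µM, with a well cell count of 50 or more; inconclusive = wells under 50 cells across six images, flagged as toxic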;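 note: per-cell ratio of nuclear to cytoplasmic median beta-catenin stain intensity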
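test system = HeLa cells, endogenous beta-catenin | dosing = single 5 µM dose plus 0.02–20 µM confirmation series | times = compound treatment 24 h, 37°C, 5% CO2 | technique = beta-catenin immunofluorescence imaging with DAPI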
MT stabilizer = microtubule stabilizers in HeLa cells, primary screen, imaging, high-content imaging | HeLa tubulin immunostaining HCS, 24 h; share of cells brighter than vehicle mean+2SD | % tubulin-high responders, % at 10 µM | actives 0.83% (n = 200,000) | AID 2205, 2009;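 active = plate Z-score above 3 for both tubulin-high and condensed-nucleus cell shares, with cell loss under 80%, at 10 µM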;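 note: anti alpha tubulin signal scored within the nucleus-defined area of each cell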
ROMK primary = ROMK potassium channel modulators, primary screen, cell-based, thallium flux, MLSMR library; ATP-sensitive inward rectifier potassium channel 1 (Homo sapiens), P48048; Tet-inducible ROMK, thallium flux fluorescence; actives lie on both sides; B-score at 10 µM; actives 2% (n = 130,000);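 active = signal ratio slope over the read window, or its plate-corrected B-score, at least 3 SD from the plate mean, either direction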;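 note: B-score of the F/F0 ratio slope over 7 to 12 s after thallium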
Target sequence (P48048 whole entry, looked up): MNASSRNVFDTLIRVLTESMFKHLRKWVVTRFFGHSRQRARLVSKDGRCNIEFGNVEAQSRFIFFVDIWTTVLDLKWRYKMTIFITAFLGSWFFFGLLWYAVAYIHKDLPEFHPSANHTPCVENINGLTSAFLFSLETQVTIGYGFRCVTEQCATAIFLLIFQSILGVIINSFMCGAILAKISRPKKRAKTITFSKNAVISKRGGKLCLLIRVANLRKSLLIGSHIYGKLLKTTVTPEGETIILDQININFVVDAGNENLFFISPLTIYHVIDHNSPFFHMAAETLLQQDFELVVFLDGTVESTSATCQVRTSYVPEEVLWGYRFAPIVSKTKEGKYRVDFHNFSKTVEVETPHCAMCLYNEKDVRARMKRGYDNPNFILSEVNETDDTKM
Insulin prom inh = inhibitors of insulin promoter-driven GFP, primary screen, imaging, TRM-6 cells (human fetal islet line), eGFP reporter, cell count; reporter expression induced with tamoxifen; inhibition, % at 2 µM; actives 0.9% (n = 130,000);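 active = inhibition above the mean plus 3 SD, with well images judged a real hit on visual review, cut at about 60% in these data, passing the limit was not always enough; inconclusive = inhibition over the cutoff but images rejected on review; inactive = inhibition not above the cutoff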
ROMK hit retest = ROMK channel modulator hit retest, confirmation, cell-based, thallium flux, duplicate, resupplied hits; normalized thallium flux (F/F0 slope) at 10 µM; AID 1917, 2009; fluorescence ratio; stronger effect = lower value; shares compounds with ROMK primary; actives 54% (n = 3,000);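 active = Flux at 10 µM at least 3 SD below or above vehicle control mean in one or both replicates; inconclusive = no clear call, values can overlap the other calls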
Each line names hits and unclear results; the compound was inactive in the other large screens (follow-up assays come after a bar, where shown).

Cc1cc(N2CCN(c3ccc([N+](=O)[O-])c4cccnc34)CC2)c2ccccc2n1	ROMK primary -2.6 | ROMK hit retest 0.062
CCC1=NC(c2ccccc2OC)N(O)C1(C)C (stereo unspecified)	none (no result: ROMK primary)
Cc1ccc(C(=O)NCc2ccco2)cc1Br	none (no result: b-catenin transl, ROMK primary)
COc1ccc(/C=C2\SC(=S)N(CC3CCCO3)C2=O)cc1 (stereo unspecified)	none (no result: MT stabilizer, Insulin prom inh)
CCC(C)NCC(=O)Nc1ccc(-c2nc3cc(NC(=O)CNC(C)CC)ccc3o2)cc1 (stereo unspecified)	ROMK primary -2.3 (no result: Insulin prom inh) | ROMK hit retest 0.061
CCOc1ccc(NC(=O)COC(=O)C2(C)CC2(Cl)Cl)c([N+](=O)[O-])c1 (stereo unspecified)	none (no result: Insulin prom inh)
Cc1ccsc1C(=O)OCC(=O)Nc1cccc(S(=O)(=O)N2CCOCC2)c1	none (no result: ROMK primary, Insulin prom inh)
CCCCOC(=O)CSC1=C(C#N)C(c2cccnc2)C(C(=O)OCC)=C(c2ccccc2)N1 (stereo unspecified)	ROMK primary -3.4 (no result: Insulin prom inh) | ROMK hit retest 0.067
CCOc1ccc(-c2nn(-c3ccccc3)cc2/C=C2\SC(=S)N(C3CCS(=O)(=O)C3)C2=O)cc1 (stereo unspecified)	ROMK primary -5.4 | ROMK hit retest 0.049
Cc1n[nH]c(=O)n1-c1cccc(C(F)(F)F)c1	none (no result: b-catenin transl, ROMK primary) | ROMK hit retest inactive
Cn1nc(-c2ccc(Cl)cc2)c2cc(C(=O)NCCCN3CCCC3)sc21	none (no result: b-catenin transl, ROMK primary, Insulin prom inh) | ROMK hit retest 0.059
N/C(=N\OC(=O)c1ccc(Cl)cc1Cl)c1ccncc1	none (no result: MT stabilizer, ROMK primary, Insulin prom inh)
O=C1CC(C(F)(F)F)=NN1	none (no result: MT stabilizer, ROMK primary, Insulin prom inh)
CN1CCC(=O)N(CCSc2ccc(Br)cc2)CC1	none (no result: MT stabilizer, ROMK primary, Insulin prom inh)
O=C(c1ccccc1F)N1CCN(c2ccc([N+](=O)[O-])c3cccnc23)CC1	none (no result: Insulin prom inh)
CCOC(=O)c1cnc(-n2nc(C)cc2C)nc1NC	none (no result: ROMK primary, Insulin prom inh)
CC(C)C1CC(CCNCc2ccc3c(c2)OCO3)(c2ccccc2)CCO1 (stereo unspecified)	ROMK primary -2.9 (no result: MT stabilizer, Insulin prom inh) | ROMK hit retest 0.055
C=CCn1c(N2CCCCCC2)nc2c1c(=O)[nH]c(=O)n2C	none (no result: ROMK primary)
CC1=NOC(=O)/C1=C\c1ccc(-c2cc(Cl)ccc2Cl)o1	ROMK primary -3.7 (no result: b-catenin transl) | ROMK hit retest inconclusive
CSS(=O)(=O)c1cccc2cccnc12	none (no result: MT stabilizer, ROMK primary, Insulin prom inh) | ROMK hit retest inactive
COC(=O)Cc1c(C(=O)OC)nnn1-c1cccc(C(F)(F)F)c1	none (no result: HSV augment, ROMK primary)
O=C1CN(C(=O)c2ccc(Cl)c(S(=O)(=O)N3CCc4ccccc43)c2)c2ccccc2N1	none (no result: MT stabilizer, ROMK primary, Insulin prom inh)
COC(=O)CCN(C(=O)c1cccc([N+](=O)[O-])c1)c1ccccn1	none
CCOC(=O)C(C)(C)C(=O)C(C)(C)C(O)c1ccccn1 (stereo unspecified)	none (no result: Insulin prom inh)
COc1ccccc1/C=C(\C#N)C(=O)Nc1ccc(S(N)(=O)=O)cc1	ROMK primary -3.34 | ROMK hit retest 0.0607
CCCn1c(N)c(NCCN2CCOCC2)c(=O)[nH]c1=O	none
CC1=NN(c2ccccc2)C(=O)/C1=C\C=C1\N(C)c2ccccc2C1(C)C	none (no result: ROMK primary, Insulin prom inh) | ROMK hit retest 0.063
CCOC(=O)CSc1nnc(CNc2ccc(Cl)cc2)n1Cc1ccccc1	ROMK primary -3.8 | ROMK hit retest 0.063
COc1ccc(Nc2nc3ccccc3s2)cc1	none (no result: Insulin prom inh)
CCCCCCCC1CC(CSC(=N)N)OC1=O (stereo unspecified)	ROMK primary -4.97 | ROMK hit retest 0.0575
CC(=C/c1ccccc1)/C=C1/SC(N2CCOCC2)=NC1=O	none (no result: HSV augment, ROMK primary) | ROMK hit retest 0.053
CC(NC(=O)/C(C#N)=C/c1cn[nH]c1-c1ccccc1)c1ccccc1 (stereo unspecified)	none (no result: Insulin prom inh)
CN(C)CCCNC(=O)/C(=C\c1ccc(-c2ccc(Br)cc2)o1)NC(=O)c1ccccc1	ROMK primary -3.9 | ROMK hit retest 0.054
COc1cc(/C=N/NC(=O)Cn2ccc(C(F)(F)F)n2)cc(OC)c1OC	none
CCC(NC(=O)Nc1nnc(C(F)(F)F)s1)(C(F)(F)F)C(F)(F)F	ROMK primary -5.8 (no result: Insulin prom inh) | ROMK hit retest 0.062
COc1cccc(/C(O)=C/c2nc3ccc(C(=O)NCCc4cccc(C)c4)cc3[nH]c2=O)c1	none (no result: ROMK primary, Insulin prom inh) | ROMK hit retest 0.062
Cc1c(NC(=O)/C(C#N)=C/c2ccccc2)c(=O)n(-c2ccccc2)n1C	ROMK primary -2.9 (no result: Insulin prom inh) | ROMK hit retest 0.051
CCN1CCN(C(=O)CCc2nnc(CCCCc3ccccc3)o2)[C@@H](C)C1=O	none (no result: MT stabilizer, Insulin prom inh)
COc1ccc(NC(=O)C2CC(=O)OC23CCOC(C)(C)C3)cc1 (stereo unspecified)	none
CCOC(=O)COc1ccc(Br)cc1/C=C/c1[nH]c(=O)[nH]c(=O)c1[N+](=O)[O-]	ROMK primary -2.7 (no result: Insulin prom inh) | ROMK hit retest 0.051
CCOC(=O)c1c(NCC(C)C)c2ccccc2[nH]c1=O	none
Cc1c(O)ccc(-c2n[nH]c(C(=O)O)c2-c2nc3ccccc3s2)c1O	none (no result: MT stabilizer, ROMK primary, Insulin prom inh)
N#C/C(=C\Nc1ccccc1O)c1nc2ccccc2o1	none

Assay outcomes (PubChem BioAssay)
